Experimental data gathered from unrelated publications.
CA1: Carbonic anhydrase 1 (CA1, Homo sapiens, UniProt P00915)
SLC18A2: Synaptic vesicular amine transporter (SLC18A2, Homo sapiens, UniProt Q05940)
ADRA2A: Alpha-2A adrenergic receptor (ADRA2A, Homo sapiens, UniProt P08913)
LATS1: Serine/threonine-protein kinase LATS1 (LATS1, Homo sapiens, UniProt O95835)

CN(C)CCC(c1ccccc1)c1ccccn1 (stereo not drawn)  IC50 (CA1; enzyme activity, inhibitor, absorbance; pH 7.4): 20400 nM
O=C1Nc2ccc(Cl)cc2[C@@](C#CC2CC2)(C(F)(F)F)O1  IC50 (SLC18A2; transporter uptake, inhibitor): 6120 nM
Cc1ccc(N2CCN(Cc3cccnc3Oc3ccc(-c4c(C)c(=O)[nH]c(=O)n4C)c(C)c3)CC2)cc1C  Ki (ADRA2A; ligand displacement, radioligand): 546 nM
Cc1cc(-c2ccnc3[nH]cc(F)c23)cc(F)c1[C@@]1(O)[C@H](C)CN(C(=O)CN)C[C@@H]1C  Kd (LATS1; binding, TR-FRET): 0.9 nM
Cc1cc(Oc2ncccc2CN2CCN(c3ncccc3C(F)(F)F)CC2)ccc1-c1c(C)c(=O)[nH]c(=O)n1C  Ki (ADRA2A; ligand displacement, radioligand): 47.4 nM
CC1CNCCC1(O)c1ccc(-c2ccnc3[nH]cc(F)c23)cc1 (stereo not drawn)  IC50 (LATS1; enzyme activity, inhibitor, radiometric): 9.8 nM
CCc1nn(CCCN2CCN(c3cccc(Cl)c3)CC2)c(=O)n1CCOc1ccccc1  IC50 (SLC18A2; transporter uptake, inhibitor, radiometric; cell membranes): 667 nM
Nc1nc2c(ncn2COCCO)c(=O)[nH]1  IC50 (Carbonic anhydrase 2 (CA2, Homo sapiens, UniProt P00918); enzyme activity, inhibitor, absorbance; pH 7.4): 13800 nM
O=C(O)c1cc2ccc(C#CC3(O)CCCCC3)cc2n1-c1ccccc1  Kd (Microphthalmia-associated transcription factor (Homo sapiens, UniProt O75030); binding, ITC): 13400 nM
CC(C)(C(=O)O)c1ccc(C(O)CCCN2CCC(C(O)(c3ccccc3)c3ccccc3)CC2)cc1 (stereo not drawn)  IC50 (CA1; enzyme activity, inhibitor, absorbance; pH 7.4): 19300 nM
COc1ccc(CN=c2[nH]c(N3CCC[C@H]3CO)ncc2C(=O)NCc2ncccn2)cc1Cl  IC50 (SLC18A2; transporter uptake, inhibitor): 9670 nM
Cc1cc(Oc2ncccc2CN2CCN(Cc3ccc(F)cc3)CC2)ccc1-c1c(C)c(=O)[nH]c(=O)n1C  Ki (ADRA2A; ligand displacement, radioligand): 2210 nM
O=C(Nc1c[nH]nc1-c1nc2cc(CN3CCOCC3)ccc2[nH]1)NC1CC1  IC50 (LATS1; enzyme activity, inhibitor, radiometric): 73 nM
COc1ccc(Cl)cc1N1CCN(Cc2cccnc2Oc2ccc(-c3c(C)c(=O)[nH]c(=O)n3C)c(C)c2)CC1  Ki (ADRA2A; ligand displacement, radioligand): 76.5 nM
O=C1Cc2cc(CCN3CCN(c4nsc5ccccc45)CC3)c(Cl)cc2N1  IC50 (SLC18A2; transporter uptake, inhibitor, radiometric; cell membranes): 15 nM
Cc1cc(Oc2ncccc2CN2CCN(c3ccccc3)CC2)ccc1-c1c(C)c(=O)[nH]c(=O)n1C  EC50 (ADRA2A; cAMP, agonist, luciferase): 10700 nM
CC(C)(C)NC(=O)C1CCN(Cc2cccc(NC(=O)c3ccc(F)cc3)c2)CC1  EC50 (Atypical chemokine receptor 3 (ACKR3, Homo sapiens, UniProt P25106); β-arrestin recruitment, agonist, luciferase): 10 nM
CN(C)CCCN1c2ccccc2Sc2ccc(Cl)cc21  IC50 (SLC18A2; transporter uptake, inhibitor): 3400 nM
OC1(c2ccc(-c3ccnc4[nH]cc(F)c34)cc2)CCCNC1 (stereo not drawn)  IC50 (LATS1; enzyme activity, inhibitor, radiometric): 26 nM
Cc1cc(Oc2ncccc2CN2CCN(c3ccc(C(F)(F)F)cn3)CC2)ccc1-c1c(C)c(=O)[nH]c(=O)n1C  Ki (ADRA2A; ligand displacement, radioligand): 1280 nM
COc1cc2nc(N(C)CCCNC(=O)C3CCCO3)nc(N)c2cc1OC (stereo not drawn)  IC50 (SLC18A2; transporter uptake, inhibitor): 249 nM
